# Measured values taken from ChEMBL document CHEMBL2417378, “Ligand-protein interactions of selective casein kinase 1δ inhibitors” (J Med Chem, 2013).
# Key:
# hERG (KCNH2) [1] = biological target: hERG (KCNH2) (Homo sapiens, UniProt Q12809); experiment: Displacement of [3H]dofetilide from human ERG channel at 10 uM; details: probe [3H]dofetilide
# [2] = biological target: T1, Casein kinase I isoform delta (Homo sapiens, UniProt P48730); experiment: Inhibition of human CK1 delta transfected in african green monkey cos7 cells after overnight incubation by whole cell assay; format: cell-based, COS-7
# T1 sequence (P48730 whole entry, canonical isoform): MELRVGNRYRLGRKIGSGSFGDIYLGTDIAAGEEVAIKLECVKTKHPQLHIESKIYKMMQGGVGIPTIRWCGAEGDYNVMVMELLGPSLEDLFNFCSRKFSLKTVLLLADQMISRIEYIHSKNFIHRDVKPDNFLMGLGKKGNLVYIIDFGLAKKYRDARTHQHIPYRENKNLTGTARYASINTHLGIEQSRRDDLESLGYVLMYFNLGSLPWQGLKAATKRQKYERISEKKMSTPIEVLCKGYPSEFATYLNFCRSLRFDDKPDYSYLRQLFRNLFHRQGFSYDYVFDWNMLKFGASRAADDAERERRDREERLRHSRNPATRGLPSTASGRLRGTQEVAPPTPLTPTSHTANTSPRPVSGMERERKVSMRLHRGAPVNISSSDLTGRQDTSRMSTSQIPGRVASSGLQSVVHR
# Procedure, shortened: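 COS-7 cells in DMEM with 10% FBS were co-transfected by lipofection with mPER3-GFP and human CK1δ plasmids (1:11), then plated. Compounds, diluted in Opti-MEM, were tested at 11 concentrations overnight at 37 °C. Cells were fixed in 4% paraformaldehyde and Hoechst-stained, and nuclear translocation of mPER3-GFP was imaged on ArrayScan.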
# [3] = biological target: T1, Casein kinase I isoform delta; experiment: Inhibition of CK1 delta (unknown origin) using PLSRTLpSVASLPGL as substrate after 60 mins by microplate reader analysis
# MAP kinase p38 [4] = biological target: T2, MAP kinase p38 (Homo sapiens, UniProt O15264+Q15759+Q16539+P53778); experiment: Inhibition of p38 (unknown origin) at 1 uM; format: protein assay
# [5] = biological target: Casein kinase I isoform epsilon (Homo sapiens, UniProt P49674); experiment: Inhibition of CK1 epsilon (unknown origin) using PLSRTLpSVASLPGL as substrate after 85 mins by microplate reader analysis
# Casein kinase I isoform epsilon, sequence (P49674 whole entry, canonical isoform): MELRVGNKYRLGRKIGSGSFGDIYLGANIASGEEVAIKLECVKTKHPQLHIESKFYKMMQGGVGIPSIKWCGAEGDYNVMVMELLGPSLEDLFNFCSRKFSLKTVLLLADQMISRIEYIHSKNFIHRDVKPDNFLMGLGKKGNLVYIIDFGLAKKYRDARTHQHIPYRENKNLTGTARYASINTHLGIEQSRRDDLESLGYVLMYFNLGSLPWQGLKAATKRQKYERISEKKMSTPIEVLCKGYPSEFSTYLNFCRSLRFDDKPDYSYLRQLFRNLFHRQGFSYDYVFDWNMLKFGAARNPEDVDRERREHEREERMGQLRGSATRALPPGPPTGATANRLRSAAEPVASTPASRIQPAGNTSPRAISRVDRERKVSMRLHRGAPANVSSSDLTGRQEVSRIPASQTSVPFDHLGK
# JNK2/JNK3 (Homo sapiens) = JNK2/JNK3 (Homo sapiens) (UniProt P53779+P45984); experiment: Inhibition of JNK 2/3 (unknown origin) at 1 uM; format: protein assay
# MAP kinase p38 [6] = biological target: T2, MAP kinase p38; experiment: Inhibition of p38 (unknown origin); format: protein assay
# Procedure, shortened: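 p38 IC50 determined by outside SelectScreen profiling service, ATP at Km.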
# [7] = biological target: Tyrosine-protein kinase Lyn (Homo sapiens) (UniProt P07948); experiment: Inhibition of LYN (unknown origin) at 1 uM
# [8] = biological target: Mitogen-activated protein kinase 14 (Homo sapiens) (UniProt Q16539); experiment: Inhibition of MAPK14 (unknown origin) at 1 uM
# [9] = biological target: Mitogen-activated protein kinase kinase kinase kinase 4 (Homo sapiens) (UniProt O95819); experiment: Inhibition of MAP4K4 (unknown origin) at 1 uM
# Mitogen-activated protein kinase kinase kinase kinase 4 (Homo sapiens), sequence (O95819 2-1239 limits assumed): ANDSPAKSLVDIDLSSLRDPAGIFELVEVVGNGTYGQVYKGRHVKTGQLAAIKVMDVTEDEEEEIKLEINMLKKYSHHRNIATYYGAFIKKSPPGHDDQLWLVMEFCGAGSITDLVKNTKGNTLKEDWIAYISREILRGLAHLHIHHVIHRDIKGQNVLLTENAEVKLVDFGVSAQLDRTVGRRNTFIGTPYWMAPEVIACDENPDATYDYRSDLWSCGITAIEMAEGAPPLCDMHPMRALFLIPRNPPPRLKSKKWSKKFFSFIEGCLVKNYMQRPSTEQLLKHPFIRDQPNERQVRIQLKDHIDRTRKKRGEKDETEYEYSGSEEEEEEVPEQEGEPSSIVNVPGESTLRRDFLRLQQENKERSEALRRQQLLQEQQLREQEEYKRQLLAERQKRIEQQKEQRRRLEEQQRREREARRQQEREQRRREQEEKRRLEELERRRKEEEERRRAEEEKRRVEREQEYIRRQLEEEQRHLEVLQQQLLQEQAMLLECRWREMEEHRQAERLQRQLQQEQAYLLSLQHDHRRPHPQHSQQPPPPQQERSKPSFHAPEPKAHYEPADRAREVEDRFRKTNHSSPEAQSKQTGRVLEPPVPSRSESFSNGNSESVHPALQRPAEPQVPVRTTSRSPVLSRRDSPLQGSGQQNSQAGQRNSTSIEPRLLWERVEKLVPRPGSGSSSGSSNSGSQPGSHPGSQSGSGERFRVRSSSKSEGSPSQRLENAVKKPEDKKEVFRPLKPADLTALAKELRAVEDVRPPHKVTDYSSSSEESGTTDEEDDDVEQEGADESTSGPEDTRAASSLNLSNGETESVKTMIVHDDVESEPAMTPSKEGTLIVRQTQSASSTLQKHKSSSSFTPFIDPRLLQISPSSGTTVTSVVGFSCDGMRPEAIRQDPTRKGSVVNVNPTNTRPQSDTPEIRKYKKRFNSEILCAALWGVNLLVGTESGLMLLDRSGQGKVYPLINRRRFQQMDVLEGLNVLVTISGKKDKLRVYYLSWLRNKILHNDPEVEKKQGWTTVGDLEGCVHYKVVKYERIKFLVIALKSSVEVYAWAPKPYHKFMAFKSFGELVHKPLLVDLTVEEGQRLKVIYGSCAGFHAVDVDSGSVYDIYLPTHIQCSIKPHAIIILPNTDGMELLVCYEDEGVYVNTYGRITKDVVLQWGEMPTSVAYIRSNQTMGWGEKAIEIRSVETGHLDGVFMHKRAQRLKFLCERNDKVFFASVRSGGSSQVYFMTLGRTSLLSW
# [10] = biological target: Rho-associated protein kinase 2 (Homo sapiens) (UniProt O75116); experiment: Inhibition of ROCK2 (unknown origin) at 1 uM
# [11] = biological target: Epidermal growth factor receptor (Homo sapiens) (UniProt P00533); experiment: Inhibition of EGFR (unknown origin) at 1 uM
# Epidermal growth factor receptor (Homo sapiens), sequence (P00533 whole entry): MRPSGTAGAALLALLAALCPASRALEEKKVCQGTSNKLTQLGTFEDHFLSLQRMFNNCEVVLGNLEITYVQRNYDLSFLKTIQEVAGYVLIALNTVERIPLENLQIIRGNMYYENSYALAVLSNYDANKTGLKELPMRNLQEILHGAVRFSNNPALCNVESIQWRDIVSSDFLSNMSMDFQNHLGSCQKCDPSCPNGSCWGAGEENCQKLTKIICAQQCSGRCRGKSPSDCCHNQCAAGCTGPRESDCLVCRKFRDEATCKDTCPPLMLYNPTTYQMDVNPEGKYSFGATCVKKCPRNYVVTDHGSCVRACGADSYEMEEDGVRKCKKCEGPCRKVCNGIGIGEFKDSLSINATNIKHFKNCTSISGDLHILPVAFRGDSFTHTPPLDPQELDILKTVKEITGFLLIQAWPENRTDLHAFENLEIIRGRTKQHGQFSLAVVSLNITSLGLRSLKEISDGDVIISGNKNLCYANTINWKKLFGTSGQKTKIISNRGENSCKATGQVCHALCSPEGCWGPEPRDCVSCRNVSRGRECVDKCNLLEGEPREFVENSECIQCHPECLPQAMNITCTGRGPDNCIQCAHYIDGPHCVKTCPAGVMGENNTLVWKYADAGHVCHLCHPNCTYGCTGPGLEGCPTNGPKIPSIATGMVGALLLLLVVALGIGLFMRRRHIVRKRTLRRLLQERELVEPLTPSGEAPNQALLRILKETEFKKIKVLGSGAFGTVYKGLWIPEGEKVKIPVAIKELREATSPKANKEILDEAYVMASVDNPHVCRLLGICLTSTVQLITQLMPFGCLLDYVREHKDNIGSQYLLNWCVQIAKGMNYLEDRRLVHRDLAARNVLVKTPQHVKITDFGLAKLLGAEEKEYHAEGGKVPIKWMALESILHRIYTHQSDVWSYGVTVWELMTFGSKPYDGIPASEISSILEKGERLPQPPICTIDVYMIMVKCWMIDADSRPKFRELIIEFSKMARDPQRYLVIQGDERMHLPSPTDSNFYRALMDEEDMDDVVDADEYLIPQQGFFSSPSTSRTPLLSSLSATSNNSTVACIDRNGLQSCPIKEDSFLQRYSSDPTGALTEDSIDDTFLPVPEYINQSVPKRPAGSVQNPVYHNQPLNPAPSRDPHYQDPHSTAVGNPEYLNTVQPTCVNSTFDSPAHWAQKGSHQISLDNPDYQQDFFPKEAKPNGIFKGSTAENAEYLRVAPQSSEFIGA
# [12] = biological target: Tyrosine-protein kinase ABL1 (Homo sapiens) (UniProt P00519); experiment: Inhibition of ABL (unknown origin) at 1 uM
# [13] = biological target: T3, Voltage-gated inwardly rectifying potassium channel KCNH2 (Homo sapiens, UniProt Q12809); experiment: Inhibition of human ERG channel by electrophysiological method
# T3 sequence (Q12809 whole entry): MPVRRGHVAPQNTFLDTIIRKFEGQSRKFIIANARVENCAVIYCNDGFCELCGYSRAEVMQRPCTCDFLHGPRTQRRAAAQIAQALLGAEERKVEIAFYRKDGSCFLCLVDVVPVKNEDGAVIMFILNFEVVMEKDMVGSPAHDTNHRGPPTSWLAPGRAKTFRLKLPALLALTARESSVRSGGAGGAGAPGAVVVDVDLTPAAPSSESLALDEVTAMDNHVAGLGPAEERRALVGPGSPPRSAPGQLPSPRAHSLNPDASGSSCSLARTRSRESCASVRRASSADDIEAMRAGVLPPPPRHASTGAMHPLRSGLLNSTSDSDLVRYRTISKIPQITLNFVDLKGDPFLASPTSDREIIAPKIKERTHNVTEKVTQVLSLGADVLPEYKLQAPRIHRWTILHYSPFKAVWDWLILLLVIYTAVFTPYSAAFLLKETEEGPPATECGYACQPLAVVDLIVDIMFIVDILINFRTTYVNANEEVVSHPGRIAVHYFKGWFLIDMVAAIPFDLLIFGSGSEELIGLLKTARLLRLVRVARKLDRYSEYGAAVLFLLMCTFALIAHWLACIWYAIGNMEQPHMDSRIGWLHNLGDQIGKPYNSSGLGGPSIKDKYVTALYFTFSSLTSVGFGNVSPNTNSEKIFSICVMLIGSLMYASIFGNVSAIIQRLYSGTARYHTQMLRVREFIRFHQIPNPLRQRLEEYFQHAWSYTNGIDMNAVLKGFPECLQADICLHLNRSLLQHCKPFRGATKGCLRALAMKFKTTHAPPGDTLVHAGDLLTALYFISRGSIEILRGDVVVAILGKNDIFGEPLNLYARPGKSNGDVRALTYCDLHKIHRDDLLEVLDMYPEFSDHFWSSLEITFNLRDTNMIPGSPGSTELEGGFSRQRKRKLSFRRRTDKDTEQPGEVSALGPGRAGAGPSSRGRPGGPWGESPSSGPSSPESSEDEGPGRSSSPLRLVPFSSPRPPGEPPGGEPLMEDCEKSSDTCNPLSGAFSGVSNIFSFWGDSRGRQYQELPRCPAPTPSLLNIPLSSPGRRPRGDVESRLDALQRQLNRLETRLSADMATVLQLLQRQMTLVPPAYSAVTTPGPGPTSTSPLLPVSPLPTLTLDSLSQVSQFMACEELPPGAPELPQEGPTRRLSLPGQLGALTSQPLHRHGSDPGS
# [14] = biological target: T3, Voltage-gated inwardly rectifying potassium channel KCNH2; experiment: Displacement of [3H]dofetilide from human ERG channel
# Brain [15] = experiment: fCmax in C57Bl/6J mouse brain at 56 mg/kg, sc by LC/MS analysis; format: ADME, organism-based; parameters: dose 56 mg/kg, route subcutaneous; details: in vivo
# Procedure, shortened: (§1)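 Male C57BL/6J mice got a single subcutaneous dose. Plasma and whole brain were taken at 0.5–24 h (n = 4 per time). Brain was homogenized in 60% isopropanol and samples quantified by LC-MS after protein precipitation. Free fraction came from 6 h equilibrium dialysis at 37 °C of plasma or brain homogenate spiked with 1 μM compound.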
# Plasma [16] = experiment: fCmax in C57Bl/6J mouse plasma at 56 mg/kg, sc by LC/MS analysis; format: ADME, organism-based; parameters: dose 56 mg/kg, route subcutaneous; details: in vivo; procedure, shortened: as §1
# Brain [17] = experiment: fCmax in C57Bl/6J mouse brain at 32 mg/kg, sc by LC/MS analysis; format: ADME, organism-based; parameters: dose 32 mg/kg, route subcutaneous; details: in vivo; procedure, shortened: as §1
# [18] = biological target: Casein kinase I isoform alpha (Homo sapiens) (UniProt P48729); experiment: Inhibition of CK1 alpha (unknown origin) at 1 uM
# [19] = biological target: Tyrosine-protein kinase Lck (Homo sapiens) (UniProt P06239); experiment: Inhibition of LCK (unknown origin) at 1 uM
# Tyrosine-protein kinase Lck (Homo sapiens), sequence (P06239 2-509 limits assumed): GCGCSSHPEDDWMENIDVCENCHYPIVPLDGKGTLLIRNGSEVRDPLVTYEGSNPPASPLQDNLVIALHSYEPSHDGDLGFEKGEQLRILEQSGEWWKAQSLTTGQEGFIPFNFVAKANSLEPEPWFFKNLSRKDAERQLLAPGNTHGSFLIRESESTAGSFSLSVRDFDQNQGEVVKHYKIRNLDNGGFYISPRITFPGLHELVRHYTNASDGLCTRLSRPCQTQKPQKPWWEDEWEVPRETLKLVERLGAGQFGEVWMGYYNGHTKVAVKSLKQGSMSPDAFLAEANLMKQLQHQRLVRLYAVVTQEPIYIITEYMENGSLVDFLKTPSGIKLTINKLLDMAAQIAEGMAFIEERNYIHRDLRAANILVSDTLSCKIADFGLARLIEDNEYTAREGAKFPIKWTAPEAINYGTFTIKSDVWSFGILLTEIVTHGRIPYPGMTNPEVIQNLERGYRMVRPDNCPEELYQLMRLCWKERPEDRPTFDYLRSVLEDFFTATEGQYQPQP
# Homo sapiens = species: Homo sapiens; experiment: Inhibition of PKA alpha (unknown origin) at 1 uM
# Plasma [20] = experiment: fCmax in C57Bl/6J mouse plasma at 32 mg/kg, sc by LC/MS analysis; format: ADME, organism-based; parameters: dose 32 mg/kg, route subcutaneous; details: in vivo; procedure, shortened: as §1
# [21] = Ratio of fCmax in brain to plasma of C57Bl/6J mouse; format: ADME, cell-free
# Procedure, shortened: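 Male C57BL/6J mice given a single subcutaneous dose (56 mg/kg unless noted). Plasma and whole brain were taken under isoflurane at 0.5, 1, 2, 4, 8 and 24 h (n = 4 per time point). Brain was homogenised in 4 volumes of 60% isopropanol, and samples were quantified by LC-MS after protein precipitation. Free fractions came from equilibrium dialysis of 1 μM-spiked plasma or brain homogenate (6 h, 37 °C, n = 6).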
# hERG (KCNH2) [22] = experiment: Therapeutic index, ratio of EC50 for human ERG channel to fCmax in mouse plasma; format: cell-free; details: read-out: TI
# Mus musculus = experiment: In vivo inhibition of CK1 delta in C57Bl/6J mouse circardian rhythm model assessed as delay in phase shift at 56 mg/kg, sc after 3 days; format: functional; details: route subcutaneous
# Procedure, shortened: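 Mice received 56 mg/kg subcutaneously for 3 days. Phase shift was taken as the start of the active period after dosing minus before dosing.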
IC50 [2],IC50 [3],inhibition (MAP kinase p38 [4]),IC50 [5],IC50 (MAP kinase p38 [6]),inhibition [9],inhibition [11],fCmax (Brain [15]),fCmax (Plasma [16]),Compound,IC50 [13],IC50 [14],further results
237 nM,14.2 nM,42%,81.6 nM,,,,,,Cn1cc(-c2ccnc(CO)c2)c(-c2ccc(F)cc2)n1,,,inhibition at 10 µM (hERG (KCNH2) [1]): 6%
545 nM,48.1 nM,85%,305 nM,126 nM,66%,80%,,,Cn1cc(-c2ccncc2)c(-c2ccc(F)cc2)n1,,,inhibition (JNK2/JNK3 (Homo sapiens)): 48%; inhibition [7]: 70.5%; inhibition [8]: 55%; inhibition [10]: 52%; inhibition [12]: 61%
90 nM,5.3 nM,,28.2 nM,> 1000 nM,,,3.7 µM,1.95 µM,"Cn1cc(-c2ccnc(C3COCCN3)c2)c(-c2ccc(F)cc2)n1 (single isomer, unassigned; (-))",4430 nM,25900 nM,
,,> 50%,,39.2 nM,> 50%,> 50%,,,Nc1nccc(-c2c(-c3ccc(F)cc3)ncn2C2CCCCC2)n1,,,fCmax (Brain [17]): 0.241 µM; inhibition [18]: > 50%; inhibition [19]: > 50%; inhibition (Homo sapiens): > 50%; fCmax (Plasma [20]): 0.752 µM
39 nM,,,27 nM,654 nM,,,2.97 µM,8.82 µM,Cn1cc(-c2ccnc3c2OCCNC3)c(-c2ccc(F)cc2)n1,25700 nM,> 79600 nM,Kp uu [21]: 0.33; selectivity ratio (hERG (KCNH2) [22]): 3; Time (Mus musculus): 175 min
63.8 nM,12.9 nM,,67.2 nM,3040 nM,,,7.53 µM,9.66 µM,CNCc1cc(-c2cn(C)nc2-c2ccc(F)cc2)ccn1,,,
